Measurements from ChEMBL document CHEMBL1143237, “Sulfonamide-1,2,4-triazole derivatives as antifungal and antibacterial agents: synthesis, biological evaluation, lipophilicity, and conformational studies” (Bioorg Med Chem, 2008).
Converted amounts (≈) assume the structure as drawn.

Key:
[1] = tested on: Talaromyces funiculosus; test: Antifungal activity against Penicillium funiculosum ATCC 36839 after 72 hrs by microdilution test; format: functional; conditions: ATCC 36839, 72 h
Summary of the method: (§1)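 Modified microdilution in malt broth. Spores were washed from malt agar with sterile 0.85% saline containing 0.1% Tween 80 and adjusted to about 1.0 × 10⁵ per well. Compounds were dissolved in DMSO and tested at […] µg/ml. Incubation 72 h at 28 °C. MIC is the lowest concentration with no visible growth under a binocular microscope. MFC by 2 µl subculture and a further 72 h at 28 °C.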

[2] = tested on: Trichoderma viride; test: Antifungal activity against Trichoderma viride IAM 5061 after 72 hrs by microdilution test; format: functional; summary of the method: as §1
[3] = tested on: Bacillus cereus; test: Antibacterial activity against Bacillus cereus ATCC 10907 after 24 hrs by microdilution test; conditions: ATCC 10907, 24 h
[4] = tested on: Salmonella enteritidis; test: Antibacterial activity against Salmonella enteritidis ATCC 13076 after 24 hrs by microdilution test; format: functional, Salmonella enterica subsp. enterica serovar Enteritidis; conditions: Salmonella enterica, ATCC 13076, 24 h
Summary of the method: (§2)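 Broth microdilution in LB medium in 96-well plates. Inoculum 1.0 × 10⁴ CFU per well, from a suspension set to 1.0 × 10⁵ CFU/ml in sterile saline. Compounds at […] µg/ml. Incubation 24 h at 28 °C. MIC is the lowest concentration with no visible growth under a binocular microscope. MBC by subculturing 2 µl into fresh broth for a further 72 h. OD540 read against blank. DMSO negative control.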

[5] = tested on: Staphylococcus epidermidis; test: Antibacterial activity against Staphylococcus epidermidis ATCC 12228 after 24 hrs by microdilution test; format: functional; conditions: ATCC 12228, 24 h; summary of the method: as §2
[6] = tested on: Enterobacter cloacae; test: Antibacterial activity against Enterobacter cloacae after 24 hrs by microdilution test; format: functional; summary of the method: as §2
[7] = Partition coefficient, log P of the compound; format: physicochemical; conditions: octanol/water
Summary of the method: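 Calculated, not measured: AlogP, IAlogP, ClogP, Cosmo logP, mlogP, Kowwin and XlogP were computed and averaged.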

[8] = tested on: Aspergillus ochraceus; test: Antifungal activity against Aspergillus ochraceus ATCC 12066 after 72 hrs by microdilution test; format: functional; conditions: ATCC 12066, 72 h; summary of the method: as §1
[9] = tested on: Micrococcus luteus; test: Antibacterial activity against Micrococcus flavus ATCC 10240 after 24 hrs by microdilution test; format: functional; conditions: ATCC 10240, 24 h; summary of the method: as §2
[10] = tested on: Aspergillus flavus; test: Antifungal activity against Aspergillus flavus ATCC 9643 after 72 hrs by microdilution test; format: functional; conditions: ATCC 9643, 72 h; summary of the method: as §1
[11] = tested on: Salmonella typhimurium; test: Antibacterial activity against Salmonella Typhimurium ATCC 13311 after 24 hrs by microdilution test; format: functional, Salmonella enterica subsp. enterica serovar Typhimurium; conditions: Salmonella enterica, ATCC 13311, 24 h; summary of the method: as §2
[12] = tested on: Aspergillus niger; test: Antifungal activity against Aspergillus niger ATCC 6275 after 72 hrs by microdilution test; format: functional; conditions: ATCC 6275, 72 h; summary of the method: as §1
[13] = tested on: Escherichia coli; test: Antibacterial activity against Escherichia coli ATCC 35210 after 24 hrs by microdilution test; format: functional; conditions: ATCC 35210, 24 h; summary of the method: as §2
[14] = tested on: Aspergillus versicolor; test: Antifungal activity against Aspergillus versicolor ATCC 11730 after 72 hrs by microdilution test; format: functional; conditions: ATCC 11730, 72 h; summary of the method: as §1

SMILES | MFC [1] [µg/mL] | MIC [1] [µg/mL] | MFC [2] [µg/mL] | MIC [2] [µg/mL] | MBC [3] [µg/mL] | MIC [3] [µg/mL] | MBC [4] [µg/mL] | MIC [4] [µg/mL] | MBC [5] [µg/mL] | MIC [5] [µg/mL] | MBC [6] [µg/mL] | MIC [6] [µg/mL] | logP [7] | MFC [8] [µg/mL] | MIC [8] [µg/mL] | MBC [9] [µg/mL] | MIC [9] [µg/mL] | MFC [10] [µg/mL] | MIC [10] [µg/mL] | MBC [11] [µg/mL] | also measured
COc1cc(Cc2n[nH]c(=S)n2-c2ccc(Cl)cc2)c(S(=O)(=O)N(C)C)cc1OC | 100 (≈ 213 µM) | 100 (≈ 213 µM) | 100 (≈ 213 µM) | 50 (≈ 107 µM) | 150 (≈ 320 µM) | 150 (≈ 320 µM) | 150 (≈ 320 µM) | 150 (≈ 320 µM) | 150 (≈ 320 µM) | 150 (≈ 320 µM) | 100 (≈ 213 µM) | 100 (≈ 213 µM) | 2.4 | 150 (≈ 320 µM) | 100 (≈ 213 µM) | 150 (≈ 320 µM) | 150 (≈ 320 µM) | 100 (≈ 213 µM) | 50 (≈ 107 µM) | 150 (≈ 320 µM) | MIC [11]: 150 µg/mL (≈ 320 µM); MFC [12]: 150 µg/mL (≈ 320 µM); MIC [12]: 100 µg/mL (≈ 213 µM); MBC [13]: 150 µg/mL (≈ 320 µM); MIC [13]: 100 µg/mL (≈ 213 µM); MFC [14]: 150 µg/mL (≈ 320 µM); MIC [14]: 100 µg/mL (≈ 213 µM)
CCN(CC)S(=O)(=O)c1cc(OC)c(OC)cc1Cc1n[nH]c(=S)n1-c1ccccc1 | 150 (≈ 324 µM) | 100 (≈ 216 µM) | 100 (≈ 216 µM) | 50 (≈ 108 µM) | 150 (≈ 324 µM) | 150 (≈ 324 µM) | 150 (≈ 324 µM) | 150 (≈ 324 µM) | 150 (≈ 324 µM) | 150 (≈ 324 µM) | 100 (≈ 216 µM) | 100 (≈ 216 µM) | 2.48 | 150 (≈ 324 µM) | 100 (≈ 216 µM) | 150 (≈ 324 µM) | 150 (≈ 324 µM) | 150 (≈ 324 µM) | 100 (≈ 216 µM) | 150 (≈ 324 µM) | MIC [11]: 150 µg/mL (≈ 324 µM); MFC [12]: 150 µg/mL (≈ 324 µM); MIC [12]: 100 µg/mL (≈ 216 µM); MBC [13]: 150 µg/mL (≈ 324 µM); MIC [13]: 100 µg/mL (≈ 216 µM); MFC [14]: 150 µg/mL (≈ 324 µM); MIC [14]: 100 µg/mL (≈ 216 µM)
COc1cc(Cc2n[nH]c(=S)n2-c2ccccc2)c(S(=O)(=O)N2CCCCC2)cc1OC | 150 (≈ 316 µM) | 100 (≈ 211 µM) | 150 (≈ 316 µM) | 100 (≈ 211 µM) | 150 (≈ 316 µM) | 150 (≈ 316 µM) | 150 (≈ 316 µM) | 150 (≈ 316 µM) | 150 (≈ 316 µM) | 150 (≈ 316 µM) | 100 (≈ 211 µM) | 100 (≈ 211 µM) | 2.63 | 150 (≈ 316 µM) | 100 (≈ 211 µM) | 150 (≈ 316 µM) | 150 (≈ 316 µM) | 150 (≈ 316 µM) | 100 (≈ 211 µM) | 150 (≈ 316 µM) | MIC [11]: 100 µg/mL (≈ 211 µM); MFC [12]: 150 µg/mL (≈ 316 µM); MIC [12]: 100 µg/mL (≈ 211 µM); MBC [13]: 150 µg/mL (≈ 316 µM); MIC [13]: 100 µg/mL (≈ 211 µM); MFC [14]: 150 µg/mL (≈ 316 µM); MIC [14]: 100 µg/mL (≈ 211 µM)
CCN(CC)S(=O)(=O)c1cc(OC)c(OC)cc1Cc1n[nH]c(=S)n1-c1ccc(Cl)cc1 | 150 (≈ 302 µM) | 100 (≈ 201 µM) | 100 (≈ 201 µM) | 50 (≈ 101 µM) | 150 (≈ 302 µM) | 150 (≈ 302 µM) | 150 (≈ 302 µM) | 150 (≈ 302 µM) | 150 (≈ 302 µM) | 150 (≈ 302 µM) | 100 (≈ 201 µM) | 100 (≈ 201 µM) | 3.15 | 150 (≈ 302 µM) | 100 (≈ 201 µM) | 150 (≈ 302 µM) | 150 (≈ 302 µM) | 150 (≈ 302 µM) | 100 (≈ 201 µM) | 150 (≈ 302 µM) | MIC [11]: 150 µg/mL (≈ 302 µM); MFC [12]: 150 µg/mL (≈ 302 µM); MIC [12]: 100 µg/mL (≈ 201 µM); MBC [13]: 150 µg/mL (≈ 302 µM); MIC [13]: 100 µg/mL (≈ 201 µM); MFC [14]: 150 µg/mL (≈ 302 µM); MIC [14]: 100 µg/mL (≈ 201 µM)
